Columns and labels:
143B = assay: Inhibitory activity against tumor osteosarcoma cell line 143B after 72 hr continuous exposure to compound; assay type: functional, cell-based; settings: Homo sapiens
Outline: (§1)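 Log-phase cells were plated in triplicate at 2500–3500 cells/well, and the compound was added 24 h later for 72 h continuous exposure. […] Media: A2780/143B DMEM+5% FBS; HT29 DMEM+10% FBS; HCT116 RPMI+10% FBS; ADDP (cisplatin-resistant A2780) RPMI+5% FBS.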

A2780 = assay: Inhibitory activity against ovarian tumor cell line A2780 after 72 hr continuous exposure to compound; assay type: functional, cell-based; settings: Homo sapiens, A2780, 72 h; outline: as §1
ADDP cell line = assay: Inhibitory activity against ovarian tumor cell line ADDP after 72 hr continuous exposure to compound; assay type: functional, cell-based; settings: Homo sapiens; outline: as §1
HCT-116 = assay: Inhibitory activity against colon tumor cell line HCT116 after 72 hr continuous exposure to compound; assay type: functional, cell-based; settings: Homo sapiens, HCT-116, 72 h; outline: as §1
HT-29 = assay: Inhibitory activity against colon tumor cell line HT-29 after 72 hr continuous exposure to compound; assay type: functional, cell-based; settings: Homo sapiens, HT-29, 72 h; outline: as §1
[1] = molecular target: Serine/threonine-protein phosphatase 2A catalytic subunit alpha isoform (Homo sapiens) (UniProt P67775); assay: The compound was tested for the selectivity against protein phosphatases 2A
[2] = molecular target: Serine/threonine-protein phosphatase 2A catalytic subunit (Gallus gallus); assay: Inhibitory activity against partially purified (chicken skeletal muscle) Protein phosphatase 2A
L1210 = assay: Inhibitory activity against L1210 leukemia cells; assay type: functional, cell-based; settings: Mus musculus
DNA topoisomerase 2 = molecular target: T1, DNA topoisomerase 2 (Drosophila melanogaster, UniProt P15348); assay: Inhibition of topoisomerase IIin vitro through a novel, non-DNA-strandcleaving mechanism
T1 sequence (P15348 whole entry): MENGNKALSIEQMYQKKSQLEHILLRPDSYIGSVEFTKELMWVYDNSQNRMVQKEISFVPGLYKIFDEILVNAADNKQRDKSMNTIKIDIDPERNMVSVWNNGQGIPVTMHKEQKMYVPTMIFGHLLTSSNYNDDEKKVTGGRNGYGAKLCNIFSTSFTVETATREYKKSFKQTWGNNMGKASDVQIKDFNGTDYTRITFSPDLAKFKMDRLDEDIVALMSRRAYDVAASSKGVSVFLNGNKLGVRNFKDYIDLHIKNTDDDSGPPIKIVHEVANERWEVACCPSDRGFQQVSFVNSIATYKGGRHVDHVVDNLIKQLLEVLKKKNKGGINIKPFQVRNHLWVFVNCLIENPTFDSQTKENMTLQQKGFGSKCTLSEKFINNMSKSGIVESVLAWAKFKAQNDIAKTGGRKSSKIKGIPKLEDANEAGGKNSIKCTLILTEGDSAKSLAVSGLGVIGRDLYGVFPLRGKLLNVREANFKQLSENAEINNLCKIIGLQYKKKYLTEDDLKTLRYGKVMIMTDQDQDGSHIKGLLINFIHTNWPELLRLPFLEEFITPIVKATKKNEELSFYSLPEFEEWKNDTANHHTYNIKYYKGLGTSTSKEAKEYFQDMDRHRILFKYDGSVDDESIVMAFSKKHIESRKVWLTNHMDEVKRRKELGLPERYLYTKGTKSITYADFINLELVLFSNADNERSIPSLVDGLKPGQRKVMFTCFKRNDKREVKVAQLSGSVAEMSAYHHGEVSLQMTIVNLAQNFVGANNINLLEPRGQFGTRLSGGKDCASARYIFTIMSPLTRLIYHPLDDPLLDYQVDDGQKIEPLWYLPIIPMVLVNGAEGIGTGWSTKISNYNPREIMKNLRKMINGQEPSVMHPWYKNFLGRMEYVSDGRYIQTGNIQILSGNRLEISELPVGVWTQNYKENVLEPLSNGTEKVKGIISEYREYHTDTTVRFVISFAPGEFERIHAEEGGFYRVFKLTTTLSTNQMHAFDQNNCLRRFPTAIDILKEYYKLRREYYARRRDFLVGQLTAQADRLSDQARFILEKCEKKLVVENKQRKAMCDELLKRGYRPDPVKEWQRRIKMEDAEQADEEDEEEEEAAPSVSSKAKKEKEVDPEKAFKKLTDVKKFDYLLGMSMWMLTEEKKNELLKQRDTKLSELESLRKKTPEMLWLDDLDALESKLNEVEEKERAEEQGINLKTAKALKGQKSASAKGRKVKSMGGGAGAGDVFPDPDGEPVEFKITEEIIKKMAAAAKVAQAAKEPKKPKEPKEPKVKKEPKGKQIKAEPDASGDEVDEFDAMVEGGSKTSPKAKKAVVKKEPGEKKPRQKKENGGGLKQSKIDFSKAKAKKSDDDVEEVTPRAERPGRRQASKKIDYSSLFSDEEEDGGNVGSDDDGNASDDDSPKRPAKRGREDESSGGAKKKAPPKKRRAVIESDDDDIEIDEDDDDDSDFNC

Sequence of Serine/threonine-protein phosphatase 2A catalytic subunit alpha isoform (Homo sapiens) (P67775 whole entry, canonical isoform): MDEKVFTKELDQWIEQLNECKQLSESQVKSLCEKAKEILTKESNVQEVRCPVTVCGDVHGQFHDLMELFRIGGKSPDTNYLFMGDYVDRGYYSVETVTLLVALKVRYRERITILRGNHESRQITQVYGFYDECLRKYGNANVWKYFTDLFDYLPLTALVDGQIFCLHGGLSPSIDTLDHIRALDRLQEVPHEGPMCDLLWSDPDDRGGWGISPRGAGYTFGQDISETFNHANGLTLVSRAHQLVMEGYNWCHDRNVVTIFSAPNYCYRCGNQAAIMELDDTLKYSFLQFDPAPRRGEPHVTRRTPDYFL

| Compound | IC50 (143B) [µM] | IC50 (A2780) [µM] | IC50 (ADDP cell line) [µM] | IC50 (HCT-116) [µM] | IC50 (HT-29) [µM] | Selectivity [1] | IC50 [2] [µM] | IC50 (L1210) [µM] | IC50 (DNA topoisomerase 2) [µM] |
| --- | --- | --- | --- | --- | --- | --- | --- | --- | --- |
| O=C1OC(=O)[C@H]2[C@@H]1[C@@H]1CC[C@H]2O1 | 43 | 50 | 47 | 24 | 33 |  |  |  |  |
| CCOC(=O)C1C(C(=O)O)[C@@H]2CC[C@H]1O2 (single isomer, unassigned) | 437 | 185 | 330 | 266 | 243 | 6.6 | 0.45 |  |  |
| CCCOC1OC(=O)[C@H]2[C@@H]1[C@@H]1CC[C@H]2O1 (some centres undefined) | > 1000 | 375 | 535 | 195 | 41 |  |  |  |  |
| CCOC1OC(=O)[C@H]2[C@@H]1[C@@H]1CC[C@H]2O1 (some centres undefined) | 103 | 100 | 107 | 80 | 26 |  |  |  |  |
| C[C@@]12C(=O)OC(=O)[C@]1(C)[C@H]1CC[C@@H]2O1 [CANTHARIDIN] | 10 | 10 | 11 | 9 | 6.4 |  |  |  |  |
| CCCOC(=O)C1C(C(=O)O)[C@@H]2CC[C@H]1O2 (single isomer, unassigned) |  |  | 315 | 75 | 15 |  |  |  |  |
| C[C@@](O)(/C=C/[C@H]1CC=CC(=O)O1)[C@@H](C[C@@H](O)\C=C/C=C\C=C\CO)OP(=O)(O)O [FOSTRIECIN] |  |  |  |  |  |  | 0.0034 | 0.46 | 40 |
| COC(=O)C1C(C(=O)O)[C@@H]2CC[C@H]1O2 (single isomer, unassigned) | 118 | 100 | 180 | 76 | 105 |  |  |  |  |
| COC1OC(=O)[C@H]2[C@@H]1[C@@H]1CC[C@H]2O1 (some centres undefined) | > 1000 | 538 | 323 | 143 | 28 |  | > 1000 |  |  |

Source: ChEMBL document CHEMBL1133252 (Bioorg Med Chem Lett, 2000)
